The source made the active and inactive calls. The calls are words filed in the database; no cut-off is given here.
Key:
[1] = target: T1, Protein lin-28 homolog A/B (Homo sapiens) (UniProt Q6ZN17+Q9H9Z2); assay: Inhibition of Lin28a/Lin28b in human JAR cells assessed as increase in mature let-7a level at 5 to 10 uM after 20 hrs by TRIzol dye based qRT-PCR analysis; format: cell-based
Method in brief: (§1)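 JAR cells (express Lin28a and Lin28b) exposed to compound for 20 h; miRNA levels quantified with U6 snRNA as endogenous control; three or more biological replicates, standard deviation, paired two-tailed t test.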

[2] = target: T2, Protein lin-28 homolog A (Homo sapiens) (UniProt Q9H9Z2); assay: Inhibition of Cy5-preE-let-7g binding to recombinant human N-terminal His6-tagged Lin28a expressed in Escherichia coli Rosetta2 (DE3) pLysS at 15 uM measured after 30 to 60 mins by electrophoretic mobility shift assay relative to control
T2 sequence (whole entry): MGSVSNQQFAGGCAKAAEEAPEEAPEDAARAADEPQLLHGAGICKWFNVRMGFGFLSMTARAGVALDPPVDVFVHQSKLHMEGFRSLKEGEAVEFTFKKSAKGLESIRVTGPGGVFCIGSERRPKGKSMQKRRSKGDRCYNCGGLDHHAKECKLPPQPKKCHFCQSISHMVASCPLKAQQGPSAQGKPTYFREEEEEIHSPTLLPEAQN

[3] = target: T1, Protein lin-28 homolog A/B (Homo sapiens); assay: Inhibition of Lin28a/Lin28b in human JAR cells assessed as reduction in HMGA2 expression at 5 to 10 uM after 24 hrs by Western blot analysis; format: cell-based
Method in brief: (§2)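 Endogenous let-7 target proteins (HMGA2, IMP1, Ras, Lin28a) detected by Western blot in JAR or PA-1 cells after 24 h compound treatment.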

[4] = target: T1, Protein lin-28 homolog A/B (Homo sapiens); assay: Inhibition of Lin28a/Lin28b in human JAR cells assessed as reduction in Ras expression at 5 to 10 uM after 24 hrs by Western blot analysis; format: cell-based; method in brief: as §2
[5] = target: T1, Protein lin-28 homolog A/B (Homo sapiens); assay: Inhibition of Lin28a/Lin28b in human JAR cells assessed as reduction in Lin28a expression at 5 to 10 uM after 24 hrs by Western blot analysis; format: cell-based; method in brief: as §2
[6] = target: T1, Protein lin-28 homolog A/B (Homo sapiens); assay: Inhibition of Lin28a/Lin28b in human JAR cells assessed as reduction in IMP1 expression at 5 to 10 uM after 24 hrs by Western blot analysis; format: cell-based; method in brief: as §2
[7] = target: T1, Protein lin-28 homolog A/B (Homo sapiens); assay: Inhibition of Lin28a/Lin28b in human JAR cells assessed as increase in mature let-7g level at 5 to 10 uM after 20 hrs by TRIzol dye based qRT-PCR analysis; format: cell-based; method in brief: as §1
[8] = target: T1, Protein lin-28 homolog A/B (Homo sapiens); assay: Inhibition of Lin28a/Lin28b in human paclitaxel-resistant JAR cells assessed as potentiation of paclitaxel induced cytotoxicity at 40 uM pretreated for 30 hrs followed by paclitaxel addition and measured after 72 hrs by WTS assay
Method in brief: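 Paclitaxel-resistant JAR persister cells, enriched by cytotoxic paclitaxel exposure and regrowth without drug. Cells pretreated 30 h with compound, then given paclitaxel for 72 h without compound; WST viability used to derive the paclitaxel IC50.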

[9] = target: T1, Protein lin-28 homolog A/B (Homo sapiens); assay: Inhibition of Lin28a/Lin28b in human paclitaxel-resistant JAR cells assessed as reduction in IMP1 expression at 40 uM measured after 24 hrs by Western blot analysis
[10] = target: T1, Protein lin-28 homolog A/B (Homo sapiens); assay: Inhibition of Lin28a/Lin28b in human paclitaxel-resistant JAR cells assessed as reduction in MDR1 expression at 40 uM measured after 30 hrs by Western blot analysis
Protein lin-28 homolog A = target: T3, Protein lin-28 homolog A (Homo sapiens, UniProt Q9H9Z2); assay: Inhibition of Cy5-preE-let-7g binding to recombinant human N-terminal His6-tagged Lin28a expressed in Escherichia coli Rosetta2 (DE3) pLysS measured after 30 to 60 mins by electrophoretic mobility shift assay
T3 sequence (Q9H9Z2 whole entry): T2 sequence (whole entry)

T1 sequence (Q6ZN17 whole entry, looked up, one chain of several): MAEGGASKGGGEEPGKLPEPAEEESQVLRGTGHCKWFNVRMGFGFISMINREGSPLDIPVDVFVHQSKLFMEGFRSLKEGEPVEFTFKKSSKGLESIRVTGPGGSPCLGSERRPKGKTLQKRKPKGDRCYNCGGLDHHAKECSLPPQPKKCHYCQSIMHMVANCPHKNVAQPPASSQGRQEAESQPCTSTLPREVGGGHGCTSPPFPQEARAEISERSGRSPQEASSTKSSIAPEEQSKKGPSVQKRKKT

COc1cccc(Nc2[nH]c3c(Cl)ccc(Cl)c3c(=O)c2C(N)=O)c1
Activity [1]: Active | inhibition [2]: 14% | inhibition [3]: inactive | inhibition [4]: inactive | inhibition [5]: inactive | inhibition [6]: inactive | Activity [7]: Active

CC1(C)Oc2cc(N3CCN(C(=O)OCc4ccccc4)CC3)c([N+](=O)[O-])cc2-c2c1cnn2-c1ccc(C(=O)O)cc1
inhibition [8]: Active | inhibition [9]: Active | inhibition [10]: Active

NC(=O)c1c(Nc2ccc(F)cc2)[nH]c2c(Cl)ccc(Cl)c2c1=O
inhibition [2]: 40%

NC(=O)c1c(Nc2ccc(Cl)cc2Cl)[nH]c2c(Cl)c(Cl)ccc2c1=O
IC50 (Protein lin-28 homolog A): 11 µM
